Inhibition and Activity data for one compound are collected here from ChEMBL document CHEMBL1240314, “Small-molecule inhibitor of p53 binding to mitochondria protects mice from gamma radiation” (2006).

Assay [1] deals with Cellular tumor antigen p53 (Homo sapiens) (UniProt P04637). Description: Inhibition of p53-dependent transcription of bax in human MCF7 cells. It counts as cell-based. In short, it runs like this:
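Northern analysis of MCF7 cells, p53 wild-type and shRNA p53-knockdown. Induction by UV 8.5 J m–2 or Dox […]. RNA isolated 18 h after treatment; 10 µg hybridised with 32P-labelled full-length cDNA probes for Bax, Noxa or Puma. 18S rRNA used as loading control.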

Assay [2] has the same target. Description: Inhibition of p53-mediated transactivation of p21 in gamma-stimulated human BJ cells at 10 uM after 6 hrs. Type of assay: cell-based.
Assay [3] has as its target Cellular tumor antigen p53 (Mus musculus) (UniProt P02340). In words: Inhibition of p53-dependent transcription of puma in mouse thymocyte.
A further assay has as its system U2OS. Description: Induction of Bax gene expression in human U2OS cells. It counts as functional, cell-based. The method, boiled down:
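Northern blot: 10 mg RNA (so in the source) isolated 18 h after UV (8.5 J m–2) or doxorubicin (125 mg ml–1 as printed) from MCF7 or U2OS cells and p53-knockdown (lentiviral shRNA) counterparts; hybridized with 32P-labeled full-length cDNA probes for Bax, Noxa, Puma; 18S rRNA loading control.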

The test system of assay [4] is Thymocyte. In words: Induction of Puma gene expression in mouse thymocytes. Type of assay: functional, cell-based.
For assay [5], the system named is Thymocyte. In words: Induction of p21 mRNA expression in mouse thymocytes.
Assay [6] concerns the target Cellular tumor antigen p53 (Homo sapiens) (UniProt P04637). In words: Binding affinity to p53 assessed as reduction in mitochondrial-bound p53 level at 25 uM. The method, boiled down: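 Cell-free reconstitution: freshly isolated HeLa or Saos-2 mitochondria (40 mg as printed) incubated 1 h at 37 °C with purified baculoviral human wild-type p53 (60 ng) plus compound in MS buffer with CaCl2; mitochondria pelleted, washed three times, p53 cosedimentation by western blot, mt-Hsp75 loading control.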

For a further assay, the system named is Mus musculus. In words: Protection against 8 Gy gamma radiation-induced death in mouse assessed as increase in survival at 40 mg/kg, ip. The settings on record: route intraperitoneal. Type of assay: functional. The method, boiled down:
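Male C57Bl/6J mice, 8–10 weeks old, given a single 40 mg kg–1 intraperitoneal dose 30 min before total-body gamma irradiation (137Cs, 4 Gy min–1) at 8 or 9 Gy. Survival followed. Ten mice per subgroup; three independent repeats.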

Assay [7] addresses Cellular tumor antigen p53 (Mus musculus) (UniProt P02340). Description: Binding affinity to p53 in gamma irradiated mouse thymocyte assessed as cytosolic Bcl-2 concentration at 10 uM after 2 hrs.

Activity calls are given as the source filed them. No cut-off for these calls is given here.

Chain of Cellular tumor antigen p53 (Homo sapiens) (P04637 whole entry, looked up): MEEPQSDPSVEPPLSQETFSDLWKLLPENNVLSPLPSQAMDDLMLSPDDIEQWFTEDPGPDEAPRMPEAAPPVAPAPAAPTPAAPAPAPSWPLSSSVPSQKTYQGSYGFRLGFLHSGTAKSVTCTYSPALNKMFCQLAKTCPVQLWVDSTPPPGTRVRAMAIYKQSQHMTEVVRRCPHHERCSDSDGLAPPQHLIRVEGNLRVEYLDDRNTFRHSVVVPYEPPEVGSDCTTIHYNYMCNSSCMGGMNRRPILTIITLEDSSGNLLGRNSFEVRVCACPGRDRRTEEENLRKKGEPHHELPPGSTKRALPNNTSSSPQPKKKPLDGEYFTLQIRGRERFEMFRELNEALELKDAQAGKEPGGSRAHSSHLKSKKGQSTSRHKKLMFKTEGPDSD
Chain of Cellular tumor antigen p53 (Mus musculus) (P02340 whole entry): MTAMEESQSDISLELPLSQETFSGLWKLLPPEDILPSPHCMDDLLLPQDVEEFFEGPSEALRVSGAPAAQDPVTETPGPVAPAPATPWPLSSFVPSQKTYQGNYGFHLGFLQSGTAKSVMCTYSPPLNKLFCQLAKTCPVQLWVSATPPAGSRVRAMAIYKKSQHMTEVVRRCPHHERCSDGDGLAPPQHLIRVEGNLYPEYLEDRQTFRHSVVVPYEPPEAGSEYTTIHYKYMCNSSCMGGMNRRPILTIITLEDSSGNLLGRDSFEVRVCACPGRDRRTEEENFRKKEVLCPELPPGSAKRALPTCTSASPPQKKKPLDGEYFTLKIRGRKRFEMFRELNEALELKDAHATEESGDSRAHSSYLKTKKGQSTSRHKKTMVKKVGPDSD

Turning to `NS(=O)(=O)C#Cc1ccccc1`, the inhibition entry in assay [1], in assay [2] and in assay [3] was “inactive” throughout. Moreover, the outcome (in the assay on U2OS; with Thymocyte [4]; in the assay with Thymocyte [5]; in assay [7]) was inactive. Besides, the outcome in assay [6] was Active. Further, in the assay with Mus musculus, the Activity amounted to 70%.
